Assay results as given in ChEMBL document CHEMBL4152387, “Discovery of a Potent Grp94 Selective Inhibitor with Anti-Inflammatory Efficacy in a Mouse Model of Ulcerative Colitis” (J Med Chem, 2018).
Active and inactive are the calls of the source. The calls are words filed in the database; no cut-off is given here.

Columns and labels:
[1] = Inhibition of FITC-geldanamycin binding to dog GST-tagged GRP94 N41 deletion mutant (69 to 337 residues) expressed in Escherichia coli BL21star (DE3) after 4 hrs by GM-FITC-based FP assay; design: species or system Canis lupus familiaris
[2] = target: T1, Heat shock protein HSP 90-alpha (Homo sapiens, UniProt P07900); experiment: Inhibition of FITC-geldanamycin binding to human His-tagged HSP90alpha N-terminal domain (1 to 236 residues) expressed in Escherichia coli BL21star (DE3) at 100 uM after 4 hrs by FP assay relative to control
Method in brief: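 Hsp90αN (15 nM final) with GM-FITC (6 nM final) and compound in HEPES/KCl/MgCl2 buffer pH 7.4 with NP40, DTT, BGG; 4 h at 4 °C in dark; FP at ex 485/em 535 nm; inhibition computed against GM-FITC-only and protein-plus-probe controls; n = 3.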

Canis lupus familiaris = species: Canis lupus familiaris; experiment: Inhibition of FITC-geldanamycin binding to dog GST-tagged GRP94 N41 deletion mutant (69 to 337 residues) expressed in Escherichia coli BL21star (DE3) at 100 uM after 4 hrs by FP assay relative to control
[3] = target: T1, Heat shock protein HSP 90-alpha; experiment: Inhibition of HSP90alpha in human PANC1 cells assessed as up-regulation of Hsp70 at 1 uM after 36 hrs by Western blot analysis; type: cell-based
Method in brief: (§1)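 Panc-1 cells treated 36 h; total protein lysate with protease/phosphatase inhibitors; equal protein by BCA on SDS-PAGE, PVDF, Western blot for Hsp70 and Akt, β-actin loading control; AT13387 reference.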

[4] = target: T1, Heat shock protein HSP 90-alpha; experiment: Inhibition of HSP90alpha in human PANC1 cells assessed as akt degradation at 1 uM after 36 hrs by Western blot analysis; type: cell-based; method in brief: as §1
Heat shock protein HSP90 = Heat shock protein HSP90 (Homo sapiens, UniProt P07900+P08238); experiment: Inhibition of FITC-geldanamycin binding to human His-tagged HSP90alpha N-terminal domain (1 to 236 residues) expressed in Escherichia coli BL21star (DE3) after 4 hrs by FP assay relative to control

Row | SMILES | IC50 [1] [nM] | inhibition (INH) [2] | inhibition (Canis lupus familiaris) | inhibition (INH) [3] | inhibition (INH) [4] | IC50 (Heat shock protein HSP90) [nM]
1 | CC(=O)N1CCC(Nc2ccc(-c3ccc(C(C)C)cc3)cc2C(N)=O)CC1 | 55 | Not Active | 100% | – | – | –
2 | CC(C)CNc1ccc(-c2ccc(C(C)C)cc2)cc1C(N)=O | 2320 | Not Active | 96% | – | – | –
3 | Cc1ccc(-c2ccc(N[C@H]3CC[C@H](O)CC3)c(C(N)=O)c2)cc1C | 710 | Not Active | 100% | – | – | –
4 | NC(=O)c1cc(-c2cc(Cl)cc(Cl)c2)ccc1N[C@H]1CC[C@H](O)CC1 | 24700 | Not Active | 66% | – | – | –
5 | CC(C)c1ccc(-c2ccc(NC3CCN(C(=O)CCCCCN)CC3)c(C(N)=O)c2)cc1 | 150 | Not Active | 100% | – | – | –
6 | Cc1ccc(-c2ccc(N[C@H]3CC[C@H](O)CC3)c(C(N)=O)c2)c(C)c1 | 1220 | Not Active | 91% | – | – | –
7 | CCc1ccc(-c2ccc(N[C@H]3CC[C@H](O)CC3)c(C(N)=O)c2)cc1 | 7 | Not Active | 100% | – | – | –
8 | COCCNc1ccc(-c2ccc(C(C)C)cc2)cc1C(N)=O | 930 | Not Active | 96% | – | – | –
9 | NC(=O)c1cc(-c2ccccc2Cl)ccc1N[C@H]1CC[C@H](O)CC1 | 2720 | Not Active | 100% | – | – | –
10 | CCOc1ccc(-c2ccc(N[C@H]3CC[C@H](O)CC3)c(C(N)=O)c2)cc1 | 490 | Not Active | 100% | – | – | –
11 | CC(C)c1cc(C(=O)N2Cc3ccc(CN4CCN(C)CC4)cc3C2)c(O)cc1O [ONALESPIB] | 20 | – | 100% | Active | Active | 22
12 | NC(=O)c1cc(-c2cccc(Cl)c2)ccc1N[C@H]1CC[C@H](O)CC1 | 2030 | Not Active | 100% | – | – | –
13 | CC(C)c1ccc(-c2ccc(NC3CCOCC3)c(C(N)=O)c2)cc1 | 73 | Not Active | 100% | – | – | –
14 | CC(C)C[C@H](N)C(=O)N1CCC(Nc2ccc(-c3ccc(C(C)C)cc3)cc2C(N)=O)CC1 | 480 | Not Active | 89% | – | – | –
15 | NC(=O)c1cc(-c2ccc(Cl)cc2)ccc1N[C@H]1CC[C@H](O)CC1 | 170 | Not Active | 100% | – | – | –
16 | NC(=O)c1cc(-c2cccc(Cl)c2Cl)ccc1N[C@H]1CC[C@H](O)CC1 | 310 | Not Active | 100% | – | – | –
17 | Cc1cccc(-c2ccc(N[C@H]3CC[C@H](O)CC3)c(C(N)=O)c2)c1C | 460 | Not Active | 81% | – | – | –
18 | CC(C)c1ccc(-c2ccc(NC3CCN(C(=O)C(N)C(C)C)CC3)c(C(N)=O)c2)cc1 (configuration not stated) | 450 | Not Active | 91% | – | – | –
19 | CC1(C)CC(=O)c2c(C(F)(F)F)nn(-c3ccc(C(N)=O)c(N[C@H]4CC[C@H](O)CC4)c3)c2C1 [SNX-2112] | 97 | – | 100% | – | – | –
20 | Cc1ccccc1-c1ccc(N[C@H]2CC[C@H](O)CC2)c(C(N)=O)c1 | 1810 | Not Active | 90% | – | – | –
21 | NC(=O)c1cc(-c2ccc(Cl)c(Cl)c2)ccc1N[C@H]1CC[C@H](O)CC1 | 600 | Not Active | 100% | – | – | –
22 | NC(=O)c1cc(-c2c(Cl)cccc2Cl)ccc1N[C@H]1CC[C@H](O)CC1 | 140 | Not Active | 100% | – | – | –
23 | CC(C)c1ccc(-c2ccc(NCC3CCCCC3)c(C(N)=O)c2)cc1 | – | Not Active | inactive | – | – | –
24 | CCc1ccccc1-c1ccc(N[C@H]2CC[C@H](O)CC2)c(C(N)=O)c1 | 2060 | Not Active | 92% | – | – | –
